≈ marks a conversion by molar mass, not a printed value. Calls of active or inactive are those of the source. No cut-off for these calls is given here.
Tests used:
Staphylococcus aureus [1] = assay: Induction of morphological changes in Staphylococcus aureus assessed as changed population at 3.5 uM measured after 2 hrs by flow cytometric analysis (reference value: 5.71%); format: functional
Staphylococcus aureus [2] = assay: Induction of morphological changes in Staphylococcus aureus assessed as unchanged population at 3.5 uM measured after 2 hrs by flow cytometric analysis (reference value: 90.4%); format: functional
Escherichia coli [3] = assay: Disruption of membrane integrity in Escherichia coli assessed as increase in extracellular ALK level at 3.5 to 5 uM measured after 2 hrs by PLP substrate based assay
DNA [4] = assay: Inhibition of ethidium bromide binding to Staphylococcus aureus DNA at pH 6 to 8 by fluorescence assay; format: nucleic-acid assay
Procedure, shortened: (§1)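 S. aureus genomic DNA (10 µM) with EtBr (5 µM) in 10 mM NaP pH 7, 10 mM NaCl and 1% DMSO, at 25 and 37 °C. Titrated with compound from 2.5 to 100 µM. Excitation 480 nm, emission scanned 520–700 nm, corrected for inner filter. Stern–Volmer analysis, triplicates. Variants: pH 6–8, or NaCl raised to 50 and 200 mM.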

DNA [5] = assay: Binding affinity to Staphylococcus aureus DNA assessed as change in B-DNA structure by circular dichroism method; format: nucleic-acid assay
Procedure, shortened: (§2)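 Genomic DNA isolated from overnight cultures of each strain. Titrated with compound from 15 to 60 µM in a 10 mm quartz cuvette. CD spectra recorded from 230 to 500 nm at 100 nm/min; ellipticity followed at 320 nm.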

Staphylococcus aureus [6] = assay: Induction of morphological changes in Staphylococcus aureus assessed as unchanged population at 5 uM measured after 2 hrs by flow cytometric analysis (reference value: 90.4%); format: functional
Staphylococcus aureus [7] = assay: Disruption of cell membrane in Staphylococcus aureus assessed as accumulation of propidium iodide negative cells at 5 uM by flow cytometric analysis (reference value: 98.2%); format: functional
DNA [8] = assay: Binding affinity to Staphylococcus aureus DNA assessed as formation of DNA superstructure at 1:1 to 3:1 compound to DNA ratio by atomic force microscopic analysis; format: nucleic-acid assay
Procedure, shortened: (§3)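 Isolated S. aureus genomic DNA (2.8 Mbp) treated with compound at increasing [compound]:[DNA bp] ratios, up to 3:1. Imaged by atomic force microscopy against untreated DNA.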

Calf thymus DNA [9] = assay: Binding affinity to calf thymus DNA by isothermal titration calorimetric analysis; format: nucleic-acid assay; conditions: Bos taurus
DNA [10] = assay: Binding affinity to Staphylococcus aureus DNA assessed as relaxation of DNA strand at 1:1 compound to DNA ratio by atomic force microscopic analysis; format: nucleic-acid assay; procedure, shortened: as §3
Staphylococcus aureus [11] = assay: Induction of DNA breaks in Staphylococcus aureus at 3.5 uM by TUNEL staining based confocal laser scanning fluorescence microscopic analysis; format: functional, organism-based
Procedure, shortened: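 S. aureus treated with 3.5 µM or 0.5% DMSO; pelleted, fixed in 16% paraformaldehyde 30 min at 4°C, permeabilised with 0.2% Triton X-100 plus lysostaphin 0.05 mg/mL; TdT tailing with fluorescent nucleotides 60 min at 37°C, stopped with 2X SSC; confocal imaging with fluorescein filter.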

[12] = test system: Pseudarthrobacter chlorophenolicus; assay: Binding affinity to Arthrobacter chlorophenolicus DNA assessed as appearance of induced CD up to 60 uM by circular dichroism method; procedure, shortened: as §2
DNA [13] = assay: Binding affinity to Escherichia coli pBR322 DNA assessed as transition of local to global DNA at 2:1 to 3:1 compound to DNA ratio by atomic force microscopic analysis; format: nucleic-acid assay
Procedure, shortened: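 Supercoiled pBR322 plasmid treated with compound at [compound]:[DNA bp] ratios of 0.5:1, 1:1, 1.5:1, 2:1 and 3:1. Imaged by atomic force microscopy, with DNA height measured and compared against untreated plasmid.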

DNA [14] = assay: Binding affinity to Staphylococcus aureus DNA assessed as appearance of induced CD up to 60 uM by circular dichroism method; format: nucleic-acid assay; procedure, shortened: as §2
Calf thymus DNA [15] = assay: Binding affinity to calf thymus DNA assessed as change in B-DNA structure at 265 nm by circular dichroism method; format: nucleic-acid assay; conditions: Bos taurus
Staphylococcus aureus [16] = assay: Induction of morphological changes in Staphylococcus aureus assessed as unchanged population at 7.5 uM measured after 2 hrs by flow cytometric analysis (reference value: 90.4%); format: functional
[17] = test system: Staphylococcus epidermidis; assay: Disruption of preformed biofilm in Staphylococcus epidermidis up to 4 times MIC measured after 12 hrs by crystal violet staining based light microscopic analysis; format: functional, organism-based
Procedure, shortened: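 Planktonic cells washed off; 1% crystal violet 10 min, solubilised in 30% acetic acid, A550 read; wells also imaged at 20X by light microscopy.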

DNA [18] = assay: Binding affinity to DNA isolated from HEK293 cells assessed as change in B-DNA structure at 15 to 180 uM by circular dichroism method; format: ADME, cell-free; conditions: human, hek293, 180 µM
Escherichia coli [19] = assay: Antibacterial activity against Escherichia coli MTCC1916 by broth microdilution assay; format: functional
Procedure, shortened: (§4)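 Broth microdilution per CLSI; 5×10^5 cfu/mL bacteria in LB broth; compounds from DMSO stocks, final DMSO under 0.6%, with DMSO control. Plates incubated at the strain's recommended growth temperature and time; growth read as OD600.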

Pseudomonas aeruginosa = assay: Antibacterial activity against Pseudomonas aeruginosa MTCC1688 by broth microdilution assay; format: functional; procedure, shortened: as §4
DNA [20] = assay: Inhibition of ethidium bromide binding to Staphylococcus aureus DNA in presence of 10 to 200 mM NaCl by fluorescence assay; format: nucleic-acid assay; procedure, shortened: as §1
[21] = test system: Poly(dG-dC)oligonucleotide; assay: Binding affinity to poly(dG-dC) DNA (unknown origin) assessed as change in B-DNA structure by circular dichroism method; format: nucleic-acid assay
Procedure, shortened: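 Poly(dA-dT)·poly(dA-dT) or poly(dG-dC)·poly(dG-dC) held at 10 µM. Titrated with compound from 20 to 60 µM and followed by circular dichroism for change in the B-DNA band and appearance of induced CD.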

DNA [22] = assay: Inhibition of ethidium bromide binding to Staphylococcus aureus DNA at 37 degC by fluorescence assay; format: nucleic-acid assay; procedure, shortened: as §1
DNA [23] = assay: Inhibition of ethidium bromide binding to Staphylococcus aureus DNA assessed as Stern-Volmer quenching constant by fluorescence assay; format: nucleic-acid assay
Procedure, shortened: (§5)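 Fluorescence intercalator displacement: S. aureus genomic DNA 10 µM plus EtBr 5 µM in 10 mM NaP pH 7, 10 mM NaCl, 1% DMSO, at 25 and 37 °C; titrated with 2.5–100 µM compound. Excitation 480 nm, emission 520–700 nm, inner-filter corrected, triplicates; Stern–Volmer analysis, F0/F = 1 + Ksv[Q].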

Staphylococcus aureus [24] = assay: Induction of morphological changes in Staphylococcus aureus assessed as changed population at 5 uM measured after 2 hrs by flow cytometric analysis (reference value: 5.71%); format: functional
DNA [25] = assay: Inhibition of ethidium bromide binding to Staphylococcus aureus DNA by fluorescence assay; format: nucleic-acid assay; procedure, shortened: as §5
DNA [26] = assay: Binding affinity to Staphylococcus aureus DNA assessed as induction of structural changes by EtBr staining based agarose gel shift assay; format: nucleic-acid assay
Procedure, shortened: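 S. aureus genomic DNA incubated with compound at stated [compound]:[DNA bp] ratios, 16 h at 37 °C, in NaP buffer pH 7 with 10 mM NaCl. Run on agarose gel, stained with EtBr (1 µg/mL) and classed as supercoiled, structurally altered or condensed.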

- inhibition (DNA [4]): Active
- Activity (DNA [5]): Dose-dependent effect
- Activity (DNA [8]): Active
- Ka (Calf thymus DNA [9]): 2.27 ×10⁴ /M
- Activity (DNA [10]): Active
- Activity [12]: Active
- Activity (DNA [13]): Active
- Activity (DNA [14]): Active
- Activity (Calf thymus DNA [15]): Dose-dependent effect
- Activity (DNA [18]): Active
- MIC (Escherichia coli [19]): 3.36 µg/mL (≈ 7.49 µM)
- MIC (Pseudomonas aeruginosa): 6.73 µg/mL (≈ 15 µM)
- inhibition (DNA [20]): Active
- Activity [21]: Dose-dependent effect
- inhibition (DNA [22]): Active
- KSV (DNA [23]): 1 ×10⁴ /M
- inhibition (DNA [25]): Dose-dependent effect
- Activity (DNA [26]): Dose-dependent effect
SMILES: CN(C)CCCNc1nc2cc([N+](=O)[O-])ccc2nc1NCc1ccc(C(F)(F)F)cc1
- Activity (Staphylococcus aureus [1]): 10.2%
- Activity (Staphylococcus aureus [2]): 86.3%
- Activity (Escherichia coli [3]): Active
- Activity (Staphylococcus aureus [6]): 82.4%
- Activity (Staphylococcus aureus [7]): 79%
- Activity (Staphylococcus aureus [11]): Active
- Activity (Staphylococcus aureus [16]): 81%
- Activity [17]: Active
- Activity (Staphylococcus aureus [24]): 14.6%
